The results in this text go back to publication PMC12716021 (Chemistry & Biodiversity, 2025).

The nature of assay [1]: Ferric reducing antioxidant power. As to conditions: read-out: IC50 FRAP; in vitro; standard gallic acid.
Assay [2] in a line: DPPH radical scavenging activity. As to conditions: read-out: IC50 DPPH; in vitro; standard gallic acid. In general terms: Loss of DPPH colour is used to gauge radical scavenging.
The nature of assay [3]: NO scavenging activity. As to conditions: read-out: IC50 NO; in vitro; standard gallic acid. Summed up: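 Sodium nitroprusside (10 mM, in sodium phosphate buffer pH 7.4) added to test compound ([…]) or distilled water as control, then incubated at 37°C for 2 h. Griess reagent added, and A540 read. NO scavenging % = (1 − A compound/A control) × 100.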

The term IC50 denotes the point on the concentration scale where inhibition reaches its midpoint.

On to `O=C(O)c1cc(O)c(O)c(O)c1` [Gallic acid], for which the IC50 in assay [1] stood at 117 µM; in assay [2], 105 µM; in assay [3], 78.5 µM.
